According to ChEMBL document CHEMBL4049449, “Discovery of a Novel Class of Survival Motor Neuron 2 Splicing Modifiers for the Treatment of Spinal Muscular Atrophy” (J Med Chem, 2017):
pIC50: −log10 of the molar value. Converted amounts (≈) assume the structure as drawn.

Tests used:
Salmonella typhimurium [1] = experiment: Genotoxicity in Salmonella typhimurium TA100 in presence of rat liver S9 fraction by Ames test; assay type: toxicity; settings: salmonella enterica subsp. enterica serovar typhimurium
In short: (§1)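 Ames plate incorporation: strains grown overnight at 37 °C in nutrient broth (TA102 with 0.3 μg/mL tetracycline). Compound at 20–2000 μg/plate in top agar with histidine/biotin, plus rat liver S9 mix (NADP, glucose 6-phosphate, KCl, MgCl2, pH 7.4 phosphate). Vogel–Bonner plates incubated 37 °C, 2 days; colonies counted by image analysis. Positive: dose-dependent ≥2-fold (TA1535, TA98) or ≥1.5-fold (TA97, TA100, TA102) rise over background.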

Cytochrome P450 2C9 = Cytochrome P450 2C9 (Homo sapiens, UniProt P11712); experiment: Inhibition of CYP2C9 (unknown origin); assay type: ADME
[2] = Stability at various pH levels assessed as amide bond hydrolysis; assay type: physicochemical
Salmonella typhimurium [3] = experiment: Genotoxicity in Salmonella typhimurium TA97 in presence of rat liver S9 fraction by Ames test; assay type: toxicity; settings: salmonella enterica subsp. enterica serovar typhimurium; in short: as §1
hERG (KCNH2) = hERG (KCNH2) (Homo sapiens, UniProt Q12809); experiment: Inhibition of human ERG channel
Cytochrome P450 2D6 = Cytochrome P450 2D6 (Homo sapiens, UniProt P10635); experiment: Inhibition of CYP2D6 (unknown origin); assay type: ADME
Homo sapiens [4] = species: Homo sapiens; experiment: Modulation of patient derived full length SMN2 pre mRNA splicing assessed as restoration of functional SMN2 to protein level
Plasma [5] = experiment: Drug metabolism in human plasma assessed as amide bond hydrolysis at 1 uM after 15 to 300 mins by LC-MS/MS analysis; assay type: ADME, cell-free
Salmonella typhimurium [6] = experiment: Genotoxicity in Salmonella typhimurium TA98 in presence of rat liver S9 fraction by Ames test; assay type: toxicity; settings: salmonella enterica subsp. enterica serovar typhimurium; in short: as §1
[7] = Solubility of the compound in phosphate buffer solution at pH 6.5 by HPLC-UV analysis; assay type: physicochemical
In short: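 Lysa: duplicate samples from 10 mM DMSO stocks, DMSO evaporated, residue taken up in 0.05 M phosphate buffer pH 6.5, stirred 1 h, shaken 2 h, left overnight, filtered. Filtrate and its 1/10 dilution were read by direct UV or HPLC-UV against a four-point calibration; range 0–666 μg/mL for MW 500.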

Plasma [8] = experiment: Drug metabolism in mouse plasma assessed as amide bond hydrolysis at 1 uM after 15 to 300 mins by LC-MS/MS analysis; assay type: ADME, cell-free
[9] = Octanol-phosphate buffer partition co-efficient, log D of the compound at pH 7.4 after 24 hrs by shake flask method; assay type: physicochemical
In short: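 CAMDIS shake-flask variant: PVDF membranes impregnated with 1-octanol dipped in 25 mM phosphate buffer pH 7.4 containing compound, shaken 24 h at 23 °C. Two octanol/water ratios were run for hydrophilic or lipophilic compounds. Aqueous concentration was measured by LC/MS with and without octanol, and log D was calculated from the difference and the phase ratio.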

Plasma [10] = experiment: Drug metabolism in rat plasma assessed as amide bond hydrolysis at 1 uM after 15 to 300 mins by LC-MS/MS analysis; assay type: ADME, cell-free
[11] = Glutathione reactivity assessed as GSH adduct formation
Homo sapiens [12] = species: Homo sapiens; experiment: Modulation of patient derived full length SMN2 pre mRNA splicing assessed as inclusion of exon 7
Cytochrome P450 3A4 = Cytochrome P450 3A4 (Homo sapiens, UniProt P08684); experiment: Inhibition of CYP3A4 (unknown origin); assay type: ADME
[13] = Permeability of the compound by PAMPA; assay type: physicochemical; settings: read-out: permeability
In short: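 Parallel artificial membrane permeability: phospholipid-coated filter plate sandwiched between donor compound/buffer and acceptor buffer. Donor concentration at start was compared with donor and acceptor concentrations at end time, giving Pe (10−6 cm/s); membrane retention was also determined.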

Salmonella typhimurium [14] = experiment: Genotoxicity in Salmonella typhimurium TA102 in presence of rat liver S9 fraction by Ames test; assay type: toxicity; settings: salmonella enterica subsp. enterica serovar typhimurium; in short: as §1
Salmonella typhimurium [15] = experiment: Genotoxicity in Salmonella typhimurium TA1535 in presence of rat liver S9 fraction by Ames test; assay type: toxicity; settings: salmonella enterica subsp. enterica serovar typhimurium; in short: as §1
Mus musculus [16] = experiment: Induction of SMN protein levels in neonatal delta7 FVB mouse quadriceps muscle at 0.3 mg/kg, ip qd administered from postnatal day 3 to day 9 measured 1 hr post last dose by HTRF assay relative to control; assay type: functional
Mus musculus [17] = experiment: Induction of SMN protein levels in neonatal delta7 FVB mouse brain at 1 mg/kg, ip qd administered from postnatal day 3 to day 9 measured 1 hr post last dose by HTRF assay relative to control; assay type: functional
[18] = Total AUC in neonatal wild type FVB mouse plasma at 3 mg/kg, ip qd for 10 days by LC-MS/MS analysis; assay type: ADME, organism-based; design: dose 3 mg/kg, route intraperitoneal, time AUCmax
In short: (§2)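 Plasma AUC determined in a satellite group of neonatal (P10) wild-type mice dosed ip. Free AUC was calculated using the free fraction measured in serum from adult mice.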

P-gp = experiment: Substrate activity at mouse P-gp assessed as efflux ratio; assay type: ADME; settings: not told
Mus musculus [19] = experiment: Induction of SMN protein levels in neonatal delta7 FVB mouse quadriceps muscle at 3 mg/kg, ip qd administered from postnatal day 3 to day 9 measured 1 hr post last dose by HTRF assay relative to control; assay type: functional
[20] = Fraction unbound in mouse plasma; assay type: ADME, cell-free
[21] = Substrate activity at human P-gp; assay type: ADME
Mus musculus [22] = experiment: Induction of SMN protein levels in C/C-Allele SMA FVB mouse quadriceps muscle at 10 mg/kg, po qd for 10 days measured 1 hrs post last dose by HTRF assay relative to control; assay type: functional
In short: (§3)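 Adult C/C-allele SMA mice dosed orally once daily for 10 days at 1, 3 or 10 mg/kg. SMN protein in brain and quadriceps was expressed as % increase over vehicle-treated animals.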

Mus musculus [23] = experiment: Induction of SMN protein levels in C/C-Allele SMA FVB mouse quadriceps muscle at 1 mg/kg, po qd for 10 days measured 1 hrs post last dose by HTRF assay relative to control; assay type: functional; in short: as §3
Mus musculus [24] = experiment: Unbound AUC in C/C-Allele SMA FVB mouse plasma at 10 mg/kg, po qd for 10 days by LC-MS/MS analysis; assay type: ADME, organism-based; settings: in vivo, 240 h
Mus musculus [25] = experiment: Unbound AUC in neonatal […] FVB mouse plasma at 3 mg/kg, ip qd administered from postnatal day 3 to day 9 by LC-MS/MS analysis; assay type: ADME, organism-based; settings: in vivo; in short: as §2
[26] = Ratio of drug level in wild type FVB mouse brain to plasma at 10 mg/kg, po; assay type: ADME, organism-based; settings: read-out: BPR
Mus musculus [27] = experiment: Induction of SMN protein levels in C/C-Allele SMA FVB mouse quadriceps muscle administered as po qd for 10 days measured 1 hr post last dose by HTRF assay; assay type: functional, organism-based; in short: as §3
Mus musculus [28] = experiment: Induction of SMN protein levels in C/C-Allele SMA FVB mouse brain at 10 mg/kg, po qd for 10 days measured 1 hr post last dose by HTRF assay relative to control; assay type: functional; in short: as §3
Mus musculus [29] = experiment: Induction of SMN protein levels in C/C-Allele SMA FVB mouse quadriceps muscle at 3 mg/kg, po qd for 10 days measured 1 hrs post last dose by HTRF assay relative to control; assay type: functional; in short: as §3
Mus musculus [30] = experiment: Induction of SMN protein levels in neonatal delta7 FVB mouse brain at 0.3 mg/kg, ip qd administered from postnatal day 3 to day 9 measured 1 hr post last dose by HTRF assay relative to control; assay type: functional
Mus musculus [31] = experiment: Induction of SMN protein levels in C/C-Allele SMA FVB mouse brain administered as po qd for 10 days measured 1 hr post last dose by HTRF assay; assay type: functional, organism-based; in short: as §3
Mus musculus [32] = experiment: Induction of SMN protein levels in neonatal delta7 FVB mouse quadriceps muscle at 1 mg/kg, ip qd administered from postnatal day 3 to day 9 measured 1 hr post last dose by HTRF assay relative to control; assay type: functional
Mus musculus [33] = experiment: Induction of SMN protein levels in neonatal delta7 FVB mouse quadriceps muscle administered as ip qd from postnatal day 3 to day 9 measured 1 hr post last dose by HTRF assay relative to control; assay type: functional, organism-based
Mus musculus [34] = experiment: Induction of SMN protein levels in neonatal delta7 FVB mouse brain at 3 mg/kg, ip qd administered from postnatal day 3 to day 9 measured 1 hr post last dose by HTRF assay relative to control; assay type: functional
Mus musculus [35] = experiment: Induction of SMN protein levels in C/C-Allele SMA FVB mouse brain at 3 mg/kg, po qd for 10 days measured 1 hr post last dose by HTRF assay relative to control; assay type: functional; in short: as §3
[36] = Fraction unbound in human plasma; assay type: ADME, cell-free
[37] = Total AUC in wild type FVB mouse plasma at 10 mg/kg, po qd for 10 days by LC-MS/MS analysis; assay type: ADME, organism-based; design: dose 10 mg/kg, route oral, time AUCmax
Mus musculus [38] = experiment: Induction of SMN protein levels in neonatal delta7 FVB mouse brain administered as ip qd from postnatal day 3 to day 9 measured 1 hr post last dose by HTRF assay relative to control; assay type: functional, organism-based
Mus musculus [39] = experiment: Induction of SMN protein levels in C/C-Allele SMA FVB mouse brain at 1 mg/kg, po qd for 10 days measured 1 hr post last dose by HTRF assay relative to control; assay type: functional; in short: as §3

Sequence of Cytochrome P450 3A4 (P08684 whole entry): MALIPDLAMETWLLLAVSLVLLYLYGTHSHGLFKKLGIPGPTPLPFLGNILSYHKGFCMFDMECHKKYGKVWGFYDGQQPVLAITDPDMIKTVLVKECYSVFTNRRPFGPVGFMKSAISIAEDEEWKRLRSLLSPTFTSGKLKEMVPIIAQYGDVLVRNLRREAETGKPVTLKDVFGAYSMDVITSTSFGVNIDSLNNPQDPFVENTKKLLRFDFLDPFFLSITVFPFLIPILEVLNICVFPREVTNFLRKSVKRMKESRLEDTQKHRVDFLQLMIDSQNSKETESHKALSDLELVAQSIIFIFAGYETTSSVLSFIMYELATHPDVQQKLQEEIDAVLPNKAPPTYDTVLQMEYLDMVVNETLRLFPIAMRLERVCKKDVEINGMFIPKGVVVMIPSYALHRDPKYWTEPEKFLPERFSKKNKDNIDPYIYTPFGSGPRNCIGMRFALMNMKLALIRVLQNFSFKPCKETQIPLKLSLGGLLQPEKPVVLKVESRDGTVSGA
Sequence of Cytochrome P450 2C9 (P11712 whole entry): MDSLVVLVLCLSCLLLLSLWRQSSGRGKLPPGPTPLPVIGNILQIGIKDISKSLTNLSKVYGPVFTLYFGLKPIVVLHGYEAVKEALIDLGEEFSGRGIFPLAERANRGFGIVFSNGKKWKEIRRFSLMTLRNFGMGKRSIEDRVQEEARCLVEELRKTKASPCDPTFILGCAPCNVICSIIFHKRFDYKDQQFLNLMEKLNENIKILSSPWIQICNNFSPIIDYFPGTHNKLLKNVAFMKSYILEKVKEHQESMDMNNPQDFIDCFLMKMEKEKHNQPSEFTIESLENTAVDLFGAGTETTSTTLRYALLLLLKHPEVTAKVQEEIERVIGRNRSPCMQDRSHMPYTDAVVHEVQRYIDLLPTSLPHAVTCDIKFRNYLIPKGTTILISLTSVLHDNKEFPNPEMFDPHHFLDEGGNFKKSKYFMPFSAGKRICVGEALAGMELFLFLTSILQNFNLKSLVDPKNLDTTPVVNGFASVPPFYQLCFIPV
Sequence of Cytochrome P450 2D6 (P10635 whole entry): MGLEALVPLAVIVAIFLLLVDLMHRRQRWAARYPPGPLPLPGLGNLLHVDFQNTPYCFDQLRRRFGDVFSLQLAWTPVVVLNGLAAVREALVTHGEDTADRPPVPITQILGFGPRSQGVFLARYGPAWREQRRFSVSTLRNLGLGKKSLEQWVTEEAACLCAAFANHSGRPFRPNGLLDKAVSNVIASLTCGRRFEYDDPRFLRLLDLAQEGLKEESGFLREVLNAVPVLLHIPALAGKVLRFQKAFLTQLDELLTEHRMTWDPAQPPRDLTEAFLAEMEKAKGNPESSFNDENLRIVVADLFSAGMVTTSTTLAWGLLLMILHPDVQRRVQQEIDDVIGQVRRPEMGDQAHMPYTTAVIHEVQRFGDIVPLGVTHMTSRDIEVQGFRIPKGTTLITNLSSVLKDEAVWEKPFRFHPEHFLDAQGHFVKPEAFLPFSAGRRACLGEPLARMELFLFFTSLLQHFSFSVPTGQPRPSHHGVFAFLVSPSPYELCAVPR
Sequence of hERG (KCNH2) (Q12809 whole entry): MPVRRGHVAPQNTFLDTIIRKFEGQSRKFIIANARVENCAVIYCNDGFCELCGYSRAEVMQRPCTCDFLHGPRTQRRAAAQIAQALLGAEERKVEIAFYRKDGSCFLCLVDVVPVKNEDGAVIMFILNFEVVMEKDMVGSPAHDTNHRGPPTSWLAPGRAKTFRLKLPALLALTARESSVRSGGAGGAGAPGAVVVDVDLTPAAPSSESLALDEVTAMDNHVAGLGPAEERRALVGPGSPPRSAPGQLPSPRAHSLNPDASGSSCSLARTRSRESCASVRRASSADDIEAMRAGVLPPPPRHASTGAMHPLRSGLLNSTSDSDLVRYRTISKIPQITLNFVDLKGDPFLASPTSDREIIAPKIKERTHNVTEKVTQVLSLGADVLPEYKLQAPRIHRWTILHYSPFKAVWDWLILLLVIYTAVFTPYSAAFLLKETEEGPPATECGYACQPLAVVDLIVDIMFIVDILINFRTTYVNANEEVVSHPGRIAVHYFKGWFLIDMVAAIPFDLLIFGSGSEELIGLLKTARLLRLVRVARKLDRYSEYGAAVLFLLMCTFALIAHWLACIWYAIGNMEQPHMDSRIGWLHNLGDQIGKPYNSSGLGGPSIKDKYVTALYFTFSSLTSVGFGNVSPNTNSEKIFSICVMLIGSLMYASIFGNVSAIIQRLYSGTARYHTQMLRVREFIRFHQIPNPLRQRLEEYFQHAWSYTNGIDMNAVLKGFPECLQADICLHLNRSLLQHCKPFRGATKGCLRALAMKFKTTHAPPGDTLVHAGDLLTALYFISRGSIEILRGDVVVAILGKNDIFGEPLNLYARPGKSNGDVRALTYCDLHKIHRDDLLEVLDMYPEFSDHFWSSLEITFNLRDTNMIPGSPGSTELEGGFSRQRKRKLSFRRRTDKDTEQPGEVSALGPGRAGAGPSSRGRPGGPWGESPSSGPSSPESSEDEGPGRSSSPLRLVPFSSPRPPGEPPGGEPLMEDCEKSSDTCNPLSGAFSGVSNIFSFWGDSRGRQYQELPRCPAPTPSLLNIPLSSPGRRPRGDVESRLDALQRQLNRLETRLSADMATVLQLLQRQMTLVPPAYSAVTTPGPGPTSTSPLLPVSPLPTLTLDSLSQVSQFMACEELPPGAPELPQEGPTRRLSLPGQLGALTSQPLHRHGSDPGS

## Cc1cn2cc(NC(=O)c3ccc(N4CCN(C)CC4)cc3)nc2c(C)n1
Salmonella typhimurium [1]
  Activity: Non-Toxic
Cytochrome P450 2C9
  pIC50: < 4.30
[2]
  Stability: Stable
Salmonella typhimurium [3]
  Activity: Non-Toxic
hERG (KCNH2)
  IC20: > 10 µM
Cytochrome P450 2D6
  pIC50: < 4.30
Homo sapiens [4]
  EC1.5: 3950 nM
Plasma [5]
  Stability: Stable
Salmonella typhimurium [6]
  Activity: Non-Toxic
[7]
  solubility: 111 µg/mL (≈ 305 µM)
Plasma [8]
  Stability: Stable
[9]
  logD at 24 h: 2
Plasma [10]
  Stability: Stable
[11]
  Stability: Stable
Homo sapiens [12]
  EC1.5: 660 nM
Cytochrome P450 3A4
  pIC50: < 4.30
[13]
  Papp: 2.38 ×10⁻⁶ cm/s
Salmonella typhimurium [14]
  Activity: Non-Toxic
Salmonella typhimurium [15]
  Activity: Non-Toxic

## Cc1cn2cc(NC(=O)c3ccc(N4CCNC(C)C4)cc3F)nc2c(C)n1 (stereo unspecified)
Mus musculus [16]
  Activity: 14%
Mus musculus [17]
  Activity: 75%
[18]
  AUC at 240 h: 3900 ng·h/mL
P-gp
  efflux ratio: 4.1
Salmonella typhimurium [1]
  Activity: Toxic
Mus musculus [19]
  Activity: 140%
[20]
  fraction unbound: 0.197
[21]
  Activity: Not Active
Salmonella typhimurium [3]
  Activity: Toxic
Mus musculus [22]
  Activity: 152%
Mus musculus [23]
  Activity: 13%
Mus musculus [24]
  fAUC: 1.58 µg·h/mL
Mus musculus [25]
  fAUC: 0.79 µg·h/mL
[26]
  Kp: 3.4
Homo sapiens [4]
  EC1.5: 98 nM
Salmonella typhimurium [6]
  Activity: Toxic
Mus musculus [27]
  Activity: Dose-dependent effect
Mus musculus [28]
  Activity: 102%
Mus musculus [29]
  Activity: 54%
Mus musculus [30]
  Activity: 24%
Mus musculus [31]
  Activity: Dose-dependent effect
Mus musculus [32]
  Activity: 24%
Mus musculus [33]
  Activity: Dose-dependent effect
Homo sapiens [12]
  EC1.5: 52 nM
Mus musculus [34]
  Activity: 150%
Mus musculus [35]
  Activity: 24%
[36]
  fraction unbound: 0.186
Salmonella typhimurium [14]
  Activity: Toxic
[37]
  AUC at 240 h: 7900 ng·h/mL
Salmonella typhimurium [15]
  Activity: Toxic
Mus musculus [38]
  Activity: Dose-dependent effect
Mus musculus [39]
  Activity: 0%
